In ChEMBL document CHEMBL2412994, “Solid phase synthesis of Smac/DIABLO-derived peptides using a 'Safety-Catch' resin: identification of potent XIAP BIR3 antagonists” (Bioorg Med Chem, 2013):
Active and inactive are the calls of the source. The rule behind the calls is not given here. Square brackets hold non-standard residues; d marks the D form. Peptide text beside a SMILES is read from it. Phg = N[C@H](C(=O)O)c1ccccc1; NMeA = CN[C@@H](C)C(=O)O

What was measured:
MDA-MB-231 = experiment: Cytotoxicity against human MDA-MB-231 cells assessed as cell viability after by MTT assay; format: functional
Method in brief: (§1)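 MTT viability assay. MDA-MB-231 cells were seeded at 1 × 10⁴ cells/well and MCF-7 cells at 2 × 10⁴ cells/well, then held 24 h at 37 °C in 5% CO₂. Medium was replaced with treatments; vehicle controls received matched DMSO. After 72 h, MTT (10 mg/ml stock) was added for 2 h in the dark. Formazan was dissolved in DMSO and read at 550 nm. Viability relative to untreated control at 100 µM.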

MCF7 = experiment: Cytotoxicity against human MCF7 cells assessed as cell viability after by MTT assay; format: functional; method in brief: as §1
[1] = biological target: E3 ubiquitin-protein ligase XIAP (Homo sapiens, UniProt P98170); experiment: Binding affinity to XIAP BIR3-domain (unknown origin)
E3 ubiquitin-protein ligase XIAP, sequence (P98170 whole entry): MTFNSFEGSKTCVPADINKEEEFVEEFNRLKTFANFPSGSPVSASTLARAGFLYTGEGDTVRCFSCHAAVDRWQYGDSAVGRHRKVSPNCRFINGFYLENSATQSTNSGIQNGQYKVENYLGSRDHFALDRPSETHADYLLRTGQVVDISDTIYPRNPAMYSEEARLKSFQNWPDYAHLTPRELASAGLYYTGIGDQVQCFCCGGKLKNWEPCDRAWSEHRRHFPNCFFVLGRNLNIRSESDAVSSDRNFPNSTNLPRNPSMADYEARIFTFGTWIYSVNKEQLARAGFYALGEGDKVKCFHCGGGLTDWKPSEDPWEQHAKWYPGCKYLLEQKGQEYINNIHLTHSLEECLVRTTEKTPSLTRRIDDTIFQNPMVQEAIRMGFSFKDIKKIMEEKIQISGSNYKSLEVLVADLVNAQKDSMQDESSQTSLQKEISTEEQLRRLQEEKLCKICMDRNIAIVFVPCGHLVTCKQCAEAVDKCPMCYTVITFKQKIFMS

Molecule	Activity (MDA-MB-231)	Activity (MCF7)	Kd [1]
CN[C@@H](C)C(=O)N[C@H](C(=O)N1C[C@H](c2ccccc2)C[C@H]1C(=O)NC(c1ccccc1)c1ccccc1)C(C)(C)C	50.1%	62.3%	
CN[C@@H](C)C(=O)N[C@H](C(=O)N1C[C@H](Oc2ccccc2)C[C@H]1C(=O)NC(c1ccccc1)c1ccccc1)C(C)(C)C	50.3%	58.6%	
CN[C@@H](C)C(=O)N[C@H](C(=O)N1C[C@H](Oc2ccccc2)C[C@H]1C(=O)N[C@@H]1CCCc2ccccc21)C(C)(C)C	58.1%	70.8%	
CN[C@@H](C)C(=O)N[C@H](C(=O)N1C[C@H](c2ccccc2)C[C@H]1C(=O)N[C@@H]1CCCc2ccccc21)C(C)(C)C	54.6%	79.4%	
CN[C@@H](C)C(=O)N[C@H](C(=O)N1CCC[C@H]1C(=O)N[C@@H](Cc1ccccc1)C(=O)N[C@@H](Cc1ccc(O)cc1)C(N)=O)C(C)C (H-[NMeA]VPFY-NH2)	inactive	inactive	40 nM
CC(C)[C@H](NC(=O)[C@H](C)N)C(=O)N1CCC[C@H]1C(=O)N[C@H](C(=O)N[C@@H](Cc1ccc(O)cc1)C(N)=O)c1ccccc1 (H-AVP[Phg]Y-NH2)	inactive	inactive	30 nM
H-AVPFY-NH2	inactive	inactive	60 nM
